Source: ChEMBL document CHEMBL4190252, “Synthesis, antitumor activity and CDK1 inhibiton of new thiazole nortopsentin analogues” (Eur J Med Chem, 2017)

Biological target: Cyclin-dependent kinase 1/cyclin B1 (Homo sapiens, UniProt P06493)
Assay: Inhibition of recombinant human full length His-tagged CDK1/cyclin B expressed in baculovirus expression system after 60 mins in presence of omnia peptide substrate by fluorescence based assay
In short: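 Recombinant human CDK1/cyclin B in kinase buffer with Omnia peptide substrate, ATP and DTT, with inhibitor at 0.1–10 µM. Reactions ran for 60 min at 30 °C, with fluorescence read at ex 360/em 485 nm. Initial velocity came from the RFU-versus-time slope and was plotted against concentration for a dose-response IC50 fit. Values are mean±SD of two determinations.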

Chain of Cyclin-dependent kinase 1/cyclin B1 (P06493 whole entry): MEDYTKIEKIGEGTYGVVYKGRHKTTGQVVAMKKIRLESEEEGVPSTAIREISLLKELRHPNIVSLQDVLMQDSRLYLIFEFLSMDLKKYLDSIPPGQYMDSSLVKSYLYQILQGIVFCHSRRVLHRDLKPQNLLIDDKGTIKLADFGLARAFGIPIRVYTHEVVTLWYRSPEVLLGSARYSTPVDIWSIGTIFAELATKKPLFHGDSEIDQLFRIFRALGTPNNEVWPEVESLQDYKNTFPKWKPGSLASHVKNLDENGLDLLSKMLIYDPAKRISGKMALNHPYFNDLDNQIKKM
Chain of Cyclin-dependent kinase 1/cyclin B1 (P14635 whole entry, further chain): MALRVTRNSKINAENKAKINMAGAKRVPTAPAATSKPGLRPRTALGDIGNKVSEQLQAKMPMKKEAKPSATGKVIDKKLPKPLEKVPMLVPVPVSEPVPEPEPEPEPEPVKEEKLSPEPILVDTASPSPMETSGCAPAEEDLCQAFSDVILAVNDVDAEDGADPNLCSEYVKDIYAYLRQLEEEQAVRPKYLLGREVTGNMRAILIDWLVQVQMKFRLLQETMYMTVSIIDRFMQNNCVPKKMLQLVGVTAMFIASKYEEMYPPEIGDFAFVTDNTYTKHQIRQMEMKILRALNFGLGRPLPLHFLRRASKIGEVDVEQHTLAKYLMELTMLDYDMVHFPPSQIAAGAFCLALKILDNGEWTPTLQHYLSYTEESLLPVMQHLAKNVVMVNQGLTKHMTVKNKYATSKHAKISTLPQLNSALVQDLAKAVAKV

IC50: 970 nM
Compound: Cn1cc(-c2nc(-c3cn(C)c4ncccc34)cs2)c2cc(F)ccc21
